Assay [1] has as its system MDA-MB-231. In words: Cytotoxicity against human MDA-MB-231 cells assessed as growth inhibition after 72 hrs by MTT based WST-8 assay. The assay is classed as functional, cell-based. To be noted: MDA-MB-231, 72 h. A digest of the protocol:
(§1)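 Cells in RPMI1640 with 10% FBS were seeded at 5.0×10^3 cells/well and left to adhere for 4 h at 37 °C, 5% CO2. Compound was then added for 72 h. Medium was removed and WST-8 reagent (stock: 5 mM WST-8, 0.2 mM 1-methoxyphenazinium salt, 150 mM NaCl) was added for 1.5 h at 37 °C. A450 was read with 650 nm correction. IC50 was taken from concentration–response curves as % of vehicle-control absorbance.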
For orientation: Tetrazolium assays rely on reduction of a dye to a coloured formazan, in cell work by metabolically active cells.

Assay [2] deals with A549. In words: Cytotoxicity against human A549 cells assessed as growth inhibition at 10 uM after 72 hrs by MTT based WST-8 assay. The assay is classed as functional. The following applies: A549, 72 h, read-out: GI. The essentials:
(§2)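 Single-concentration screen at 10 μM. Cells in RPMI1640 with 10% FBS were seeded at 5.0×10^3 cells/well, adhered for 4 h, then exposed for 72 h at 37 °C, 5% CO2. Medium was removed and WST-8 reagent added for 1.5 h. Absorbance was read at 450 nm with 650 nm correction and growth was expressed as percentage of vehicle-control absorbance.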

The test system of assay [3] is MDA-MB-231. In words: Cytotoxicity against human MDA-MB-231 cells assessed as growth inhibition at 10 uM after 72 hrs by MTT based WST-8 assay. Format: functional. To be noted: MDA-MB-231, 72 h, read-out: GI. The essentials: as §2
Assay [4] relates to A549. Description: Cytotoxicity against human A549 cells assessed as growth inhibition after 72 hrs by MTT based WST-8 assay. Format: functional, cell-based. The following applies: A549, 72 h. The essentials:
as §1

In general, pIC50 refers to the IC50 on a negative log10 scale, so that one unit is a factor of ten.

pIC50: −log10 of the molar value.

`O=C(Nc1ccc(Oc2ccc(-c3nccs3)cc2)cc1)Nc1ccc(F)c(C(F)(F)F)c1`: the negative logarithm of the IC50 (pIC50) is 5.06 with MDA-MB-231 [1] and 5.30 in the assay with A549 [4]. Also, the figures for the inhibition of growth at 10 µM in the assay with A549 [2] and in the assay on MDA-MB-231 [3] were 76.4% and 71.8%, respectively.

In the case of `O=C(Nc1ccc(Oc2ccc(-c3nccs3)cc2)cc1)Nc1ccc(Cl)c([N+](=O)[O-])c1`, the negative logarithm of the IC50 (pIC50) in the assay on MDA-MB-231 [1] is 5.16; with A549 [4] it was 5.41. Moreover, the inhibition of growth at 10 µM worked out at 77.1% in the assay with A549 [2] and 72.8% in the assay on MDA-MB-231 [3].

On to `O=C(Nc1ccc(Oc2ccc(-c3nccs3)cc2)cc1)Nc1ccc(Cl)c(C(F)(F)F)c1`, for which the pIC50 was 5.22 in the assay on MDA-MB-231 [1] and 5.42 in the assay on A549 [4]. The results for the inhibition of growth at 10 µM in the assay on A549 [2] and in the assay on MDA-MB-231 [3] were 77.6% and 69.6%, respectively.

In the case of `COC(=O)c1sccc1NC(=O)Nc1ccc(Oc2ccc(-c3ncc[nH]3)cc2)cc1`, the inhibition of growth at 10 µM in the assay with A549 [2] is 2.34%; in the assay on MDA-MB-231 [3], -1.46%.

`O=C(Nc1ccc(Oc2ccc(-c3nccs3)cc2)cc1)Nc1ccc(F)c(Cl)c1`: the inhibition of growth at 10 µM with A549 [2] amounted to 37.3%; in the assay with MDA-MB-231 [3], 43.9%.

With `O=C(Nc1ccc(Oc2ccc(-c3ncc[nH]3)cc2)cc1)Nc1ccc(Cl)c([N+](=O)[O-])c1`, the inhibition of growth at 10 µM worked out at 12.4% with A549 [2] and 3.36% in the assay on MDA-MB-231 [3].

As for `O=C(Nc1ccc(Oc2ccc(-c3ncc[nH]3)cc2)cc1)Nc1cccc(C(F)(F)F)c1`, the values for the inhibition of growth at 10 µM in the assay with A549 [2] and in the assay on MDA-MB-231 [3] were 30% and 28.1%, respectively.

Regarding `O=C(Nc1ccc(Oc2ccc(-c3ncc[nH]3)cc2)cc1)Nc1ccc(F)c(Cl)c1`, the inhibition of growth at 10 µM in the assay on A549 [2] is 14.6%; with MDA-MB-231 [3], 4.2%.

For the molecule `Cc1ccc(NC(=O)Nc2ccc(Oc3ccc(-c4ncc[nH]4)cc3)cc2)cc1`, the inhibition of growth at 10 µM in the assay on A549 [2] stood at 24.6%; in the assay with MDA-MB-231 [3] it was 49.3%.

`Cc1ccc(NC(=O)Nc2ccc(Oc3ccc(-c4nccs4)cc3)cc2)cc1`: the inhibition of growth at 10 µM in the assay on A549 [2] stood at 15.6%; in the assay with MDA-MB-231 [3] it was 22.8%.

`O=C(Nc1ccc(Oc2ccc(-c3ncc[nH]3)cc2)cc1)Nc1cc(C(F)(F)F)ccc1Cl`: the values for the inhibition of growth at 10 µM with A549 [2] and in the assay with MDA-MB-231 [3] were 22.3% and 32.3%, respectively.

Turning to `O=C(Nc1ccc(Oc2ccc(-c3nccs3)cc2)cc1)Nc1cc(Br)cc(C(F)(F)F)c1`, the pIC50 is 5.38 with MDA-MB-231 [1] and 5.57 in the assay with A549 [4]. Moreover, the results for the inhibition of growth at 10 µM in the assay on A549 [2] and in the assay on MDA-MB-231 [3] were 81.7% and 72.8%, respectively.

On to `O=C(Nc1ccc(Cl)cc1)Nc1ccc(Oc2ccc(-c3nccs3)cc2)cc1`, for which the inhibition of growth at 10 µM with A549 [2] was determined as 17.7%; with MDA-MB-231 [3], 32.5%.

In the case of `COC(=O)c1sccc1NC(=O)Nc1ccc(Oc2ccc(-c3nccs3)cc2)cc1`, the inhibition of growth at 10 µM in the assay with A549 [2] turned out to be 6.78%; in the assay with MDA-MB-231 [3], 11%.

With `O=C(Nc1ccc(Oc2ccc(-c3ncc[nH]3)cc2)cc1)Nc1ccc(F)c(C(F)(F)F)c1`, the results for the inhibition of growth at 10 µM in the assay with A549 [2] and with MDA-MB-231 [3] were 63.3% and 26.6%, respectively. Also, in the assay with A549 [4], the pIC50 is 4.98.

In the case of `O=C(Nc1ccc(Oc2ccc(-c3nccs3)cc2)cc1)Nc1cc(C(F)(F)F)ccc1Cl`, the pIC50 with MDA-MB-231 [1] is 5.05; in the assay with A549 [4], 5.15. Also, the inhibition of growth at 10 µM with A549 [2] was 75.5%; in the assay with MDA-MB-231 [3], 60.4%.

On to `O=C(Nc1ccc(Oc2ccc(-c3ncc[nH]3)cc2)cc1)Nc1cc(Br)cc(C(F)(F)F)c1`, for which the inhibition of growth at 10 µM with A549 [2] is 44.1%; with MDA-MB-231 [3] it was -13.6%.

Consider `O=C(Nc1ccc(Cl)cc1)Nc1ccc(Oc2ccc(-c3ncc[nH]3)cc2)cc1`, for which the inhibition of growth at 10 µM amounted to 8.86% in the assay on A549 [2] and 47.6% in the assay on MDA-MB-231 [3].

For `O=C(Nc1ccccc1)Nc1ccc(Oc2ccc(-c3ncc[nH]3)cc2)cc1`, the inhibition of growth at 10 µM in the assay on A549 [2] turned out to be 7.09%; with MDA-MB-231 [3] it was 11.4%.

For `O=C(Nc1ccc(Oc2ccc(-c3ncc[nH]3)cc2)cc1)Nc1ccc(Cl)c(C(F)(F)F)c1`, the inhibition of growth at 10 µM turned out to be 67.9% in the assay with A549 [2] and 38.1% in the assay with MDA-MB-231 [3]. Besides, the pIC50 in the assay with A549 [4] is 5.15.

As to `O=C(Nc1ccc(Oc2ccc(-c3nccs3)cc2)cc1)Nc1cccc(C(F)(F)F)c1`, the pIC50 is 5.02 with MDA-MB-231 [1] and 5.25 in the assay on A549 [4]. Further, the inhibition of growth at 10 µM is 71.5% with A549 [2] and 64.1% with MDA-MB-231 [3].

`CNC(=O)c1cc(Oc2ccc(NC(=O)Nc3ccc(Cl)c(C(F)(F)F)c3)cc2)ccn1` [SORAFENIB]: the pIC50 is 5.12 in the assay on MDA-MB-231 [1] and 5.28 in the assay on A549 [4]. Besides, the inhibition of growth at 10 µM with A549 [2] amounted to 81.2%; in the assay with MDA-MB-231 [3], 79.6%.

Source of the values: ChEMBL document CHEMBL1165866, “Design, synthesis, and in vitro antitumor evaluation of novel diaryl ureas derivatives” (Eur J Med Chem, 2010).
